Assay: Effective dose against human immuno deficiency virus-1/Ba-L in vitro in human monocyte-derived macrophages (MDM) cells
Format: functional
Details: for EC50: read-out: ED50 (the source's name)
Summary of the method: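 Primary human monocytes (elutriated, ≥95% pure) differentiated 7 days into MDM in DMEM/10% heat-inactivated FCS; 1 million cells pretreated 1 h with a range of concentrations, then infected with HIV-1/BaL (10 000 TCID50, moi 0.01) for 24 h at 37 °C, washed, refed; medium and drug renewed twice weekly. Supernatant RT activity summed as cumulative RT; ED50/70/90 by Chou software; triplicate, two donors.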

SMILES | ED70 [µM] | ED90 [µM] | EC50 [µM]
CC(=O)N[C@@H](CS)C(=O)NCCSC(C)=O | 80 | 195 | 45
CC(=O)N[C@@H](CSC(=O)c1ccccc1)C(=O)NCCSC(=O)C(C)C | 205 | 285 | 165
CC(=O)N[C@@H](CS)C(=O)NCCSC(=O)C(C)(C)C | 185 | 270 | 145
CC(=O)N[C@@H](CSC(C)=O)C(=O)NCCSC(=O)C(C)C | 55 | 80 | 45
CC(=O)N[C@@H](CS)C(=O)NCCSC(=O)C(C)C | 175 | 380 | 110
CC(=O)N[C@@H](CS)C(=O)NCCS | 75 | 200 | 40
